In brackets after ≈: the same amount, converted by molar mass.

Data on four compounds can be found in ChEMBL document CHEMBL3244426, “Synthesis and biological activities of ftorafur metabolites. 3'- and 4'-hydroxyftorafur” (1979).

Type in all cases: functional
The test system of assay [1] is L1210. Description: In-vivo antitumor activity against mouse L1210 cells at 80 mg/kg relative to control.
Assay [2] concerns HeLa. Description: Inhibition of cell cycle traverse in human HeLa cells assessed as mitotic index at 100 ug/ml after 16 hrs. Also noted: scale not given: the % may be the effect or the level left. Put shortly:
(§1)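 HeLa cells were plated at 3.5 × 10^5 per 35-mm dish in Eagle's MEM with 10% fetal calf serum and antibiotics the day before. They were then exposed to drug in the same medium with 0.05 µg/mL colcemid for 16 h. Cells were trypsinized, cytocentrifuged onto slides and fixed in 3:1 MeOH–AcOH. The read-out was the mitotic index, mitotic cells as a percentage of cells counted.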

Assay [3] concerns L1210. Nature of the assay: In-vivo antitumor activity against mouse L1210 cells at 100 mg/kg relative to control.
The test system of assay [4] is L1210. Nature of the assay: In-vivo antitumor activity against mouse L1210 cells at 60 mg/kg relative to control.
The test system of assay [5] is HeLa. Description: Inhibition of cell cycle traverse in human HeLa cells assessed as mitotic index at 200 ug/ml after 16 hrs. The arrangement: scale not given: the % may be the effect or the level left. Put shortly:
as §1

Assay [6] has as its system L1210. Nature of the assay: In-vivo antitumor activity against mouse L1210 cells at 20 mg/kg relative to control.
The subject of assay [7] is HeLa. Description: Inhibition of cell cycle traverse in human HeLa cells assessed as mitotic index at 12.5 ug/ml after 16 hrs. Also noted: scale not given: the % may be the effect or the level left. In short, it runs like this: (§2)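 HeLa cells (3.5 × 10^5) plated the day before in Eagle's MEM with 10% fetal calf serum and antibiotics. Drug added in the same medium with colcemid 0.05 µg/mL, incubated about 16 h. Cells trypsinized, cytocentrifuged onto slides, fixed in 3:1 MeOH-AcOH. Mitotic and interphase cells counted; mitotic index = % of total. Lower index means greater inhibition of cell cycle traverse.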

Assay [8] concerns HeLa. Description: Inhibition of cell cycle traverse in human HeLa cells assessed as mitotic index at 25 ug/ml after 16 hrs. Also noted: scale not given: the % may be the effect or the level left. Put shortly: as §2
The subject of assay [9] is HeLa. Nature of the assay: Inhibition of cell cycle traverse in human HeLa cells assessed as mitotic index at 50 ug/ml after 16 hrs. Also noted: scale not given: the % may be the effect or the level left. In short, it runs like this:
as §2

Assay [10] has as its system HeLa. Description: Growth inhibition of human HeLa cells. To be noted: read-out: ID50.

The term T/C denotes the result in the treated group divided by that in the control group, in per cent. With `O=c1[nH]c(=O)n([C@@H]2OCC[C@H]2O)cc1F` (relative stereo), the T/C stood at 98% in the assay with L1210 [1], 96% in the assay on L1210 [3] and 108% in the assay on L1210 [4]. Further, the Activity in the assay on HeLa [2] came out at 64%; with HeLa [5], 34.7%.
`O=c1[nH]c(=O)n([C@H]2C[C@@H](O)CO2)cc1F` (relative stereo): the T/C with L1210 [1] was 91%; with L1210 [3], 114%; in the assay with L1210 [4], 106%. The Activity with HeLa [2] is on record as 63.3%; with HeLa [5], 44%.
`O=c1[nH]cc(F)c(=O)[nH]1` [FLUOROURACIL] returned a T/C with L1210 [6] of 153%. In addition, the Activity in the assay on HeLa [7] is reported as 45.7%; in the assay with HeLa [8], 35.8%; with HeLa [9], 31.7%.
As to `O=c1[nH]c(=O)n(C2CCCO2)cc1F` (racemic) [TEGAFUR], the T/C with L1210 [1] worked out at 102%. The Activity in the assay on HeLa [2] is 60.3%; with HeLa [5], 36%. In addition, the ED50 with HeLa [10] came to 200 µg/mL (≈ 999 µM).
